These results are taken from ChEMBL document CHEMBL1137530, “The discovery of substituted 4-(3-hydroxyanilino)-quinolines as potent RET kinase inhibitors” (Bioorg Med Chem Lett, 2007).

Calls of active or inactive are those of the source. The rule behind the calls is not given here.

Broadly, the IC50 is the concentration at which inhibition is half-maximal. A higher IC50 goes with lower potency.

T1 sequence (P07949 whole entry, the tested form may be a part, canonical isoform): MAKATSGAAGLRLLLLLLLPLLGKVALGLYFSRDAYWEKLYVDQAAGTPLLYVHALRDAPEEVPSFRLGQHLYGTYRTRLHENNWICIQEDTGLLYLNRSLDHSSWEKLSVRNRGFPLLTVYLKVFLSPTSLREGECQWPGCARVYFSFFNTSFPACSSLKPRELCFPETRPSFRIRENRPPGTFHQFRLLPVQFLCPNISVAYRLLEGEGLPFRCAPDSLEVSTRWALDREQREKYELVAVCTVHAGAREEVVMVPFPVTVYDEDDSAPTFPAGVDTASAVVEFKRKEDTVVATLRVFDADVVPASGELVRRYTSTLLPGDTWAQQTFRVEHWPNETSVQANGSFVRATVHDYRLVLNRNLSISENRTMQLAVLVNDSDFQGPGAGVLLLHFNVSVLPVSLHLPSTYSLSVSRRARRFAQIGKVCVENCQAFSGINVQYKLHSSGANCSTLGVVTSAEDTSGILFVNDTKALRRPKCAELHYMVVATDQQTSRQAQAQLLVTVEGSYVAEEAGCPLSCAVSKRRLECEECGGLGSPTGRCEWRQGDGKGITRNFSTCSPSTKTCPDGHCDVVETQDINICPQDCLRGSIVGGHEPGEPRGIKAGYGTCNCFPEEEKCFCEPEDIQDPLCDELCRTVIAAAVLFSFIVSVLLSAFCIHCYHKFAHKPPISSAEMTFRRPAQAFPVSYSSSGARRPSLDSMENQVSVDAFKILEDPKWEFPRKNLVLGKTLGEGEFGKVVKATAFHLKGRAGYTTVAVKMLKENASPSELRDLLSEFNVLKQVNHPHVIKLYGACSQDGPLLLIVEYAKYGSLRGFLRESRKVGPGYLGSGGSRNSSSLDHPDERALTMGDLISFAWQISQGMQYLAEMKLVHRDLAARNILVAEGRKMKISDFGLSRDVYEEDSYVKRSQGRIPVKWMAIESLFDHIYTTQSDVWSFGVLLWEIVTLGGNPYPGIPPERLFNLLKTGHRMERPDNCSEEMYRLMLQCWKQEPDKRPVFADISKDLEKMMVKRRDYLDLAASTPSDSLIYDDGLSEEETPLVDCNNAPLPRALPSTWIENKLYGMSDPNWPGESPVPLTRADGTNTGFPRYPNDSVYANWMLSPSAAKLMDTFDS

The test system of one experiment is SK-N-MC. In words: Inhibition of chimeric human EGFR/RET kinase expressed in SK-N-MC cells after 1 hr by Western blotting. Format: cell-based. (A western blot detects proteins with antibodies after separation by electrophoresis.)
Turning to `Cc1ccc(O)cc1Nc1ccnc2cc(-c3csc(CN4CCOCC4)n3)c(S(C)(=O)=O)cc12`, the ED50 is 45 nM.

For another experiment, the target named is Angiopoietin-1 receptor (Homo sapiens) (UniProt Q02763). In words: Inhibitory of TIE2.
Chain of Angiopoietin-1 receptor (Homo sapiens) (Q02763 whole entry): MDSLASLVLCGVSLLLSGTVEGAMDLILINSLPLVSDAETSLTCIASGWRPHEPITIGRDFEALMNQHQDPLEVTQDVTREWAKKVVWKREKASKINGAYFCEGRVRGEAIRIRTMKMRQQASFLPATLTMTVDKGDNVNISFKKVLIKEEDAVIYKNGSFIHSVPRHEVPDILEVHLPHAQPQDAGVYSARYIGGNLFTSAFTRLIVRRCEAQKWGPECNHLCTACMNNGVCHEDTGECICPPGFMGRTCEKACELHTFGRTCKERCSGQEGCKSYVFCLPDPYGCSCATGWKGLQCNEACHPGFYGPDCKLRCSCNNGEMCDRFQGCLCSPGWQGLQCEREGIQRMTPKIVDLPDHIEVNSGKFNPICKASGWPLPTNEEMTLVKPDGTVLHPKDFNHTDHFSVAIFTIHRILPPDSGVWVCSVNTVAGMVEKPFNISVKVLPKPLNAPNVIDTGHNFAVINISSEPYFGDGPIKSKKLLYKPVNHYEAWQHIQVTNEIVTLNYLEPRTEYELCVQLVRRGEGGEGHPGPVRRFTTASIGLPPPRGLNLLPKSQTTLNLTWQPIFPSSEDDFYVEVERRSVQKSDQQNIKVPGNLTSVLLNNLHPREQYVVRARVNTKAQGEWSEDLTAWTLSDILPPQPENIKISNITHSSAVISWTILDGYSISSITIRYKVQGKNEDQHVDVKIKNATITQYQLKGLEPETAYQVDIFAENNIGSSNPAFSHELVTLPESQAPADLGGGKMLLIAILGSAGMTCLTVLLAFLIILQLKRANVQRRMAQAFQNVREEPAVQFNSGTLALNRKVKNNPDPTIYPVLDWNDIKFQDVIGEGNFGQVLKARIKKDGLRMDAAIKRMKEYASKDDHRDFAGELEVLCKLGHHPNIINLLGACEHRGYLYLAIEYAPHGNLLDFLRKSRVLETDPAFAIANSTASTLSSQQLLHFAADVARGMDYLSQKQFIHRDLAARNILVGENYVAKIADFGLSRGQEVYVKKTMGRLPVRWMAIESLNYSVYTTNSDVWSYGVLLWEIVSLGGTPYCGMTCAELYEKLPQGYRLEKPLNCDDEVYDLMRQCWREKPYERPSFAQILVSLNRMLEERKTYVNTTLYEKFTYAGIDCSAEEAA
Take `Cc1ccc(O)cc1Nc1ccnc2ccc(S(C)(=O)=O)cc12`: the result was Active.
The same measure, in the same setting: the result for `Cc1ccc(O)cc1Nc1ccnc2cc(-c3csc(CN4CCOCC4)n3)c(S(C)(=O)=O)cc12` reads “Active”.

The target in the next experiment is Vascular endothelial growth factor receptor 2 (Homo sapiens) (UniProt P35968). Description: Inhibitory of VEGFR2.
Chain of Vascular endothelial growth factor receptor 2 (Homo sapiens) (P35968 whole entry): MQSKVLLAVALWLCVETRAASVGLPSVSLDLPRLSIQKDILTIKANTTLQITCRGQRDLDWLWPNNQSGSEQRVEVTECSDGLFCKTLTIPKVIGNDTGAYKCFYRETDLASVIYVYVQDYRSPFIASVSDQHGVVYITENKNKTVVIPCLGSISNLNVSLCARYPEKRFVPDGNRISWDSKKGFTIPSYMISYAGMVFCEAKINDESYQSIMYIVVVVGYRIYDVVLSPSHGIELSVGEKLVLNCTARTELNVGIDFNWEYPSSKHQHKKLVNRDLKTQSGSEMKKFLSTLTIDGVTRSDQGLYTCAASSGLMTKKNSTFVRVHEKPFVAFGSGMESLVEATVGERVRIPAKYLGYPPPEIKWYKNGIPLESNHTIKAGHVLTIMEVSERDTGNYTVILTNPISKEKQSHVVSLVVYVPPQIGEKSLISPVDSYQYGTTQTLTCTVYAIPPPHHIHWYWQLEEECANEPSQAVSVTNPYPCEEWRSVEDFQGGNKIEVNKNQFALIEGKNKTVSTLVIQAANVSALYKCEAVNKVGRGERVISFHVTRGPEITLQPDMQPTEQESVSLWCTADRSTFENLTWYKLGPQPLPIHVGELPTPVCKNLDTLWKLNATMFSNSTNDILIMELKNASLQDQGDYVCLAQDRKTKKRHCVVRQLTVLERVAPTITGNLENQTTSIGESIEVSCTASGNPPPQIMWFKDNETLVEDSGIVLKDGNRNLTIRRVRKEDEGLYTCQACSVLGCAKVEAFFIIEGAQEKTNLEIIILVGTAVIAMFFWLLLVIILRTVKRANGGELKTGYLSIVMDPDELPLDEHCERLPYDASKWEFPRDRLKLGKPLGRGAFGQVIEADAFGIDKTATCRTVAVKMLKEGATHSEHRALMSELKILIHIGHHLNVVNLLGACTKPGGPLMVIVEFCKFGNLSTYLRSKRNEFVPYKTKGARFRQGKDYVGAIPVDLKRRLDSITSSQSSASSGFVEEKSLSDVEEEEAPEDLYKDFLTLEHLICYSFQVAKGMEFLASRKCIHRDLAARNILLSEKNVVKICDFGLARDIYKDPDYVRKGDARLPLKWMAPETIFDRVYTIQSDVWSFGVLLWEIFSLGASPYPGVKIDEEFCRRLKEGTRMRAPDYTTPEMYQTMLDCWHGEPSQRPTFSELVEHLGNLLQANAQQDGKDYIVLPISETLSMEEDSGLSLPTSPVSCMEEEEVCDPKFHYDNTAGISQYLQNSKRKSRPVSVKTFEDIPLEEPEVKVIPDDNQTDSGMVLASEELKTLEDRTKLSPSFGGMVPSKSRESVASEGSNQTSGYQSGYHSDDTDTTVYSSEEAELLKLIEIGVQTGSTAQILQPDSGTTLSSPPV
Take `Cc1ccc(O)cc1Nc1ccnc2ccc(S(C)(=O)=O)cc12`: the result was Active.
As to `Cc1ccc(O)cc1Nc1ccnc2cc(-c3csc(CN4CCOCC4)n3)c(S(C)(=O)=O)cc12`, the result was Active.

The target in another experiment is Tyrosine-protein kinase Lyn (Homo sapiens) (UniProt P07948). In words: Inhibitory of lyn.
Chain of Tyrosine-protein kinase Lyn (Homo sapiens) (P07948 2-512 limits assumed): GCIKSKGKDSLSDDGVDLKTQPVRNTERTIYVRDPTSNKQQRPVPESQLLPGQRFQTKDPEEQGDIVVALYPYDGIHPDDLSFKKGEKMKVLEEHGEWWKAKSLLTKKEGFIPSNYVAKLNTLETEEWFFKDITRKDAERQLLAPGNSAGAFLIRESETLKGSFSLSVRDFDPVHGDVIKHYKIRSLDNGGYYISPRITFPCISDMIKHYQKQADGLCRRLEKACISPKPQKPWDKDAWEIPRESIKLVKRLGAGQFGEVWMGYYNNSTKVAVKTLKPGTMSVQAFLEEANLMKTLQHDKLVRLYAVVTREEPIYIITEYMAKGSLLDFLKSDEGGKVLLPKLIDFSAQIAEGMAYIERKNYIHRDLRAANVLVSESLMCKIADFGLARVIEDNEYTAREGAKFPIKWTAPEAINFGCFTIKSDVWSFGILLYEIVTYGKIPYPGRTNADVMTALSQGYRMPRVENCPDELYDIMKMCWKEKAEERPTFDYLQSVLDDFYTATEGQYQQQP
For `Cc1ccc(O)cc1Nc1ccnc2ccc(S(C)(=O)=O)cc12`, the result was Active.
Still for that read-out and setting: the result for `Cc1ccc(O)cc1Nc1ccnc2cc(-c3csc(CN4CCOCC4)n3)c(S(C)(=O)=O)cc12` reads “Active”.

The target in the next experiment is T1, Proto-oncogene tyrosine-protein kinase receptor Ret (Homo sapiens, UniProt P07949). In words: Inhibition of RET kinase expressed in Sf9 cells at 5000 nm. In outline:
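RET kinase domain (intracellular aa 713–1072, short isoform), expressed in Sf9 insect cells and Ni-purified. 100 ng enzyme was screened at a single 5000 nM concentration, in triplicate. Reaction: MOPS pH 7.4, MgCl2, ATP (100 µM stock) plus [γ-33P]ATP 1 µCi, and poly(Glu-Tyr) substrate, 30 min at room temperature. Stopped with 0.5% H3PO4, filtered on phosphocellulose, read as scintillation cpm (mean of three).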
As to `COc1cc2ncnc(Nc3ccc(Cl)c(O)c3)c2cc1OC`, the Activity was found to be 298 cpm.
The same measure, in the same setting: the same measure for `CS(=O)(=O)Cc1ccc(N/C=C2\C(=O)Nc3ccc4ncsc4c32)cc1`: 1310 cpm; for `CS(=O)(=O)c1ccc2nccc(Nc3cc(O)c(F)cc3Cl)c2c1`: 460 cpm; for `NS(=O)(=O)c1ccc(-c2cnc3c(c2)/C(=C/c2cc(Br)c(O)c(Br)c2)C(=O)N3)cc1`: 355 cpm.
On to `CN(C)S(=O)(=O)c1ccc(N/C=C2\C(=O)Nc3ccc4ncccc4c32)cc1`, for which the Activity worked out at 1210 cpm.
`O=C1Nc2ccc3ncsc3c2/C1=C/Nc1ccc2c(c1)CS(=O)(=O)C2` registered an Activity of 428 cpm.
Still for that read-out and setting: the same measure for `O=C1Nc2ccc3ncsc3c2/C1=C/c1c[nH]cn1`: 950 cpm.

The next experiment deals with Proto-oncogene tyrosine-protein kinase Src (Homo sapiens) (UniProt P12931). Description: Inhibitory of c-SRC.
Chain of Proto-oncogene tyrosine-protein kinase Src (Homo sapiens) (P12931 2-536 limits assumed): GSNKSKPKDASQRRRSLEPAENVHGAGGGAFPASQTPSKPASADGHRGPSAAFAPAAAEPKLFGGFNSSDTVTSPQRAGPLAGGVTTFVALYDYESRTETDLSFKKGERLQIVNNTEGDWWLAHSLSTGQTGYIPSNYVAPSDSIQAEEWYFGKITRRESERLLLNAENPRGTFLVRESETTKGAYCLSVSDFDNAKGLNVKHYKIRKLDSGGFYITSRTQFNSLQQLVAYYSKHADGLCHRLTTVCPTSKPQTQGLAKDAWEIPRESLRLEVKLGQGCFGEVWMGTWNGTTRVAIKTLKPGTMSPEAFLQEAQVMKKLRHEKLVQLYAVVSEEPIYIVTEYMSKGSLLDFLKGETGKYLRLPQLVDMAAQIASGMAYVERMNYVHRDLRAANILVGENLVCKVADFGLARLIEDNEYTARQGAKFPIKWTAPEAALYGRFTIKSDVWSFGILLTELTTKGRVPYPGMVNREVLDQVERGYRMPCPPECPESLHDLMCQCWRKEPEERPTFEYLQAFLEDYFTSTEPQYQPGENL
With `Cc1ccc(O)cc1Nc1ccnc2ccc(S(C)(=O)=O)cc12`, the outcome was Active.
Regarding `Cc1ccc(O)cc1Nc1ccnc2cc(-c3csc(CN4CCOCC4)n3)c(S(C)(=O)=O)cc12`, the outcome was Active.

A further experiment addresses T1, Proto-oncogene tyrosine-protein kinase receptor Ret. Description: Inhibition of RET kinase in Sf9 cells. Format: cell-based.
Compound `Cc1ccc(O)cc1Nc1ccnc2cc(-c3ccccn3)ccc12` displayed an IC50 of 75 nM. This lies in the double-digit nanomolar range.
On the same count and under the same terms, the result for `OCc1nc(-c2ccc3c(Nc4cc(O)c(F)cc4Cl)ccnc3c2)cs1` reads 25 nM.
Compound `Oc1cc(Nc2ccnc3cc(-c4ccc(CN5CCOCC5)o4)c(Cl)cc23)c(Cl)cc1F` came in with a 50% inhibitory concentration (IC50) of more than 1000 nM.
On the same count and under the same terms, the same measure for `Oc1cc(Nc2ccnc3cc(-c4cccc(CNCCN5CCOCC5)c4)ccc23)c(F)cc1Cl`: 75 nM.
`Cc1ccc(O)cc1Nc1cc(C(F)(F)F)nc2cc(-c3ccncc3)ccc12` gave an IC50 of more than 1000 nM.
On the same count and under the same terms, the same measure for `Cc1ccc(O)cc1Nc1ccnc2cc(-c3csc(CN4CCOCC4)n3)c(S(C)(=O)=O)cc12`: 34 nM; for `Oc1cccc(Nc2c(Cl)cnc3cc(-c4cncs4)ccc23)c1`: 100 nM.
Regarding `Cc1ccc(O)cc1Nc1ccnc2ccc(S(=O)(=O)NCC3CC3)cc12`, 90 nM corresponded to half-maximal inhibition (IC50).
Same read-out and setting: the result for `Oc1cccc(Nc2ccnc3cc(-c4ccccn4)ccc23)c1` reads 6 nM; that for `Cc1ccc(O)cc1Nc1ccnc2ccc(C(=O)NC(C)C)cc12`, 95 nM; that for `Oc1cc(Nc2ccnc3cc(-c4cc5ccccc5o4)ccc23)ccc1Br`, 85 nM.
